Results from ChEMBL document CHEMBL3763103, “Synthesis and evaluation of vitamin D receptor-mediated activities of cholesterol and vitamin D metabolites” (Eur J Med Chem, 2016).
Calls of active or inactive are those of the source. No cut-off for these calls is given here.

Assays:
[1] = Cytotoxicity against HEK293T cells assessed as reduction in cell viability after 18 hrs by CellTiter-Glo luminescence assay; type: cell-based, HEK-293T; details: human, read-out: LD50
Vitamin D3 receptor [2] = target: T1, Vitamin D3 receptor (Homo sapiens, UniProt P11473); experiment: Agonist activity at VDR-LBD (unknown origin) expressed in Escherichia coli assessed as SRC2-3 coactivator peptide recruitment after 30 mins by fluorescence polarization assay
T1 sequence (P11473 whole entry): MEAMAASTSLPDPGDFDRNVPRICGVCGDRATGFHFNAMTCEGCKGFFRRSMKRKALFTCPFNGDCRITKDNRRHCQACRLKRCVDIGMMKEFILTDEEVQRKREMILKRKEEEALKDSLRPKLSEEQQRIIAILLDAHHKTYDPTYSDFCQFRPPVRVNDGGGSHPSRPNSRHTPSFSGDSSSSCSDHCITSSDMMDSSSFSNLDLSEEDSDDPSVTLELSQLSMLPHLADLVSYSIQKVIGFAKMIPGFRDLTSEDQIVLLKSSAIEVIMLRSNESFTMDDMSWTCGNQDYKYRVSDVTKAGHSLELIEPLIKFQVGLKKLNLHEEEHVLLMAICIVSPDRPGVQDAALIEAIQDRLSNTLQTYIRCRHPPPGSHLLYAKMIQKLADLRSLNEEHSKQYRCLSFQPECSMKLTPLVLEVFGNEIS

Vitamin D3 receptor [3] = target: T1, Vitamin D3 receptor; experiment: Agonist activity at VP16 tagged-VDR-LBD (unknown origin) expressed in HEK293T cells assessed as SRC1 coactivator peptide recruitment after 16 hrs by luciferase reporter gene based two hybrid assay; type: cell-based, HEK-293T
Vitamin D3 receptor [4] = target: T1, Vitamin D3 receptor; experiment: Antagonist activity against VP16 tagged-VDR-LBD (unknown origin) expressed in HEK293T cells assessed as inhibition of 1,25-dihydroxyvitamin D3-induced SRC1 coactivator peptide recruitment after 16 hrs by luciferase reporter gene based two hybrid assay; type: cell-based, HEK-293T
Vitamin D3 receptor [5] = target: T1, Vitamin D3 receptor; experiment: Antagonist activity against VDR-LBD (unknown origin) expressed in Escherichia coli assessed as inhibition of VDR agonist LG190178-induced SRC2-3 coactivator peptide recruitment after 30 mins by fluorescence polarization assay
[6] = target: T2, Vitamin D3 receptor (Homo sapiens) (UniProt P11473); experiment: Agonist activity at human VP16 tagged-VDR-LBD after 16 hrs by luciferase reporter gene based transcription assay relative to 1,25-dihydroxyvitamin D3
T2 sequence (whole entry): T1 sequence (P11473 whole entry)
Summary of the method: (§1)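 HEK293T cells were lipid-transfected with hVDR-Gal4 and 4×UAS luciferase reporter plasmids for 16 h. Cells were then plated at 15,000/well on matrigel in phenol-red-free DMEM with 2% charcoal-treated FBS. Compounds (1:3 serial dilution, max final 150 µM) were added after 4 h and incubated 16 h at 37°C; readout by Bright-Glo luminescence. […] Three experiments in quadruplicate; nonlinear regression.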

[7] = target: T2, Vitamin D3 receptor (Homo sapiens); experiment: Agonist activity at VDR-LBD in human DU145 cells assessed as CYP24A1 expression at 7.5 uM after 18 hrs by qRT-PCR method relative to 1alpha,25-dihydroxyvitamin D3; type: cell-based; details: DU-145
Summary of the method: (§2)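 Non-transfected DU145 cells were grown in DMEM with 10% heat-inactivated FBS and plated on matrigel-coated 6-well plates overnight at 37°C. Total RNA was isolated and CYP24A1 fold change was measured by real-time RT-PCR (Ct method). Experiments were run in triplicate; significance by Dunnett ANOVA.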

[8] = target: T2, Vitamin D3 receptor (Homo sapiens); experiment: Agonist activity at VP16 tagged-VDR-LBD (unknown origin) expressed in HEK293T cells assessed as SRC1 coactivator peptide recruitment after 16 hrs by luciferase reporter gene based two hybrid assay relative to 1,25-dihydroxyvitamin D3; type: cell-based; details: HEK-293T
Summary of the method: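 HEK293T cells were lipid-transfected with VP16-VDR-LBD, SRC1-GAL4 and 4×UAS luciferase reporter plasmids for 16 h. Cells were then plated at 15,000/well on matrigel in phenol-red-free DMEM with 2% charcoal-treated FBS. Three experiments in quadruplicate; nonlinear regression.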

[9] = target: T2, Vitamin D3 receptor (Homo sapiens); experiment: Agonist activity at VDR-LBD in human DU145 cells assessed as CYP24A1 expression at 7.5 uM in presence of 20 nM 1alpha,25-dihydroxyvitamin D3 after 18 hrs by qRT-PCR method; type: cell-based; details: DU-145
Summary of the method: as §2, with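 “37°C. […]” for “37°C.”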

Vitamin D3 receptor [10] = target: T1, Vitamin D3 receptor; experiment: Agonist activity at human VP16 tagged-VDR-LBD after 16 hrs by luciferase reporter gene based transcription assay; summary of the method: as §1

Row | Compound | CC50 at 18 h [1] [µM] | EC50 (Vitamin D3 receptor [2]) [µM] | EC50 (Vitamin D3 receptor [3]) [µM] | IC50 (Vitamin D3 receptor [4]) [µM] | IC50 (Vitamin D3 receptor [5]) [µM] | Efficacy [6] [%] | Activity [7] | Efficacy [8] [%] | Activity [9] | EC50 (Vitamin D3 receptor [10]) [µM]
1 | C[C@H](CCC(=O)NCCS(=O)(=O)O)[C@H]1CC[C@H]2[C@@H]3CC[C@@H]4C[C@H](O)CC[C@]4(C)[C@H]3CC[C@]12C [TAUROLITHOCHOLIC ACID] | > 150 | > 150 | > 150 | > 50 | 14.5 | – | – | – | – | –
2 | C[C@H](CCC(=O)O[C@@H]1O[C@H](C(=O)O)[C@@H](O)[C@H](O)[C@H]1O)[C@H]1CC[C@H]2[C@@H]3CC[C@@H]4C[C@H](O)CC[C@]4(C)[C@H]3CC[C@]12C | > 150 | > 150 | 6.52 | > 150 | 2.86 | 70 | Active | 29 | Active | 21.3
3 | C[C@H](CCC(=O)O)[C@H]1CC[C@H]2[C@@H]3CC[C@@H]4C[C@H](O)CC[C@]4(C)[C@H]3CC[C@]12C [LITHOCHOLIC ACID] | 55.9 | – | – | – | – | – | – | – | – | –
4 | C[C@H](CCC(=O)O)[C@H]1CC[C@H]2[C@@H]3[C@@H](O)C[C@@H]4C[C@H](O)CC[C@]4(C)[C@H]3CC[C@]12C [URSODIOL] | > 150 | > 150 | > 150 | > 50 | > 150 | – | – | – | – | –
5 | COC(=O)CC[C@@H](C)[C@H]1CC[C@H]2[C@@H]3CC[C@@H]4C[C@H](O)CC[C@]4(C)[C@H]3CC[C@]12C | 50.4 | > 150 | > 150 | 15.1 | > 150 | – | – | – | – | –
6 | C[C@H](CCC(=O)O)[C@H]1CC[C@H]2[C@@H]3CC[C@@H]4C[C@H](O)CC[C@]4(C)[C@H]3C[C@H](O)[C@]12C [DEOXYCHOLIC ACID] | > 150 | > 150 | > 150 | > 50 | > 150 | – | – | – | – | –
7 | C[C@H](CCC(=O)O)[C@H]1CC[C@H]2[C@@H]3[C@H](O)C[C@@H]4C[C@H](O)CC[C@]4(C)[C@H]3CC[C@]12C [CHENODIOL] | > 150 | > 150 | > 150 | > 50 | > 150 | – | – | – | – | –
8 | C[C@H](CCC(=O)NCC(=O)O)[C@H]1CC[C@H]2[C@@H]3CC[C@@H]4C[C@H](O)CC[C@]4(C)[C@H]3CC[C@]12C [LITHOGLYCOCHOLATE] | > 150 | > 150 | > 150 | > 50 | 40.1 | – | – | – | – | –
9 | C[C@H](CCC(=O)O)[C@H]1CC[C@H]2[C@@H]3CC[C@@H]4C[C@H](OS(=O)(=O)O)CC[C@]4(C)[C@H]3CC[C@]12C | > 150 | > 150 | > 150 | > 50 | 23.3 | – | – | – | – | –
10 | C[C@H](CCC(=O)O)[C@H]1CC[C@H]2[C@@H]3CC[C@@H]4C[C@H](O[C@@H]5O[C@H](C(=O)O)[C@@H](O)[C@H](O)[C@H]5O)CC[C@]4(C)[C@H]3CC[C@]12C | > 150 | > 50 | 20.5 | > 150 | 31.5 | 55 | inactive | 49 | – | 12.3
11 | C=C1/C(=C\C=C2/CCC[C@]3(C)[C@@H]([C@H](C)CC(=O)O)CC[C@@H]23)C[C@@H](O)C[C@@H]1O | > 100 | > 100 | 0.87 | > 100 | 2.29 | – | Active | 55 | – | –
12 | C[C@H](CCC(=O)O)[C@H]1CC[C@H]2[C@@H]3C[C@H](O)[C@@H]4C[C@H](O)CC[C@]4(C)[C@H]3CC[C@]12C [HYODEOXYCHOLIC_ACID] | > 150 | > 150 | > 150 | > 50 | > 150 | – | – | – | – | –
13 | CC(=O)O[C@@H]1CC[C@@]2(C)[C@H](CC[C@@H]3[C@@H]2CC[C@]2(C)[C@@H]([C@H](C)CCC(=O)O)CC[C@@H]32)C1 | > 50 | > 150 | 1.49 | > 50 | 11 | – | – | – | – | –
